Measured values taken from article PMC5079537 (Cancer cell, 2016).

Tests used:
[1] = tested on: endogenous MDM2 in cancer cells; assay: IP-Western blot for ubiquitination of endogenous MDM2; type: cell-based, human
Summary of the method: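 EU-1 cells treated with 10 μM test compound or a control compound. Lysed in Tris pH 7.6/NaCl/NP-40 buffer with protease and phosphatase inhibitors, cleared, then immunoprecipitated with anti-MDM2 on protein G/protein A-agarose. Immunoprecipitates run on SDS-PAGE, transferred to nitrocellulose, probed with anti-ubiquitin and detected by chemiluminescence.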

[2] = tested on: EU-1 leukemia cells in SCID mice; assay: EU-1 leukemia xenograft in SCID mice; type: in vivo
[3] = tested on: p53 in EU-1 cells; assay: Western blot for p53 expression; type: cell-based, human; details: 1 μM MX3 or 10 μM MX69, 2 to 8 hr after treatment
[4] = tested on: caspases 3, 7 and 9, PARP; assay: Western blot and ELISA for caspase activation and PARP cleavage; type: cell-based, human; details: ALL and NB cells
Summary of the method: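 Western blot of caspase-3 activation and PARP cleavage in cancer cells treated with test compounds at 1 or 10 μM, or a control compound at 10 μM, over a time course. Cells were lysed in 50 mM Tris pH 7.6, 150 mM NaCl, 1% NP-40 with phosphatase and protease inhibitors. Lysates were run on SDS-PAGE, transferred to nitrocellulose, probed with specific antibodies and detected by chemiluminescence.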

[5] = tested on: NBMM cells (normal human hematopoiesis); assay: Clonogenic analyses for CFU-GM and BFU-E; type: cell-based; details: colonies after 14 days
[6] = tested on: p53 in EU-1 cells; assay: CHX pulse-chase assay, p53 turnover; type: cell-based, human; details: control less than 30 min
[7] = tested on: XIAP IRES; assay: Dicistronic reporter assay; type: cell-based; details: dicistronic plasmid pRL-xi-FL
[8] = tested on: human normal bone marrow mononuclear (NBMM) cells; assay: WST cytotoxic assay on normal bone marrow cells; type: cell-based
Summary of the method: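 Normal human bone marrow mononuclear cells came from five consenting donors under IRB approval. Cells in 96-well plates got a range of test compound concentrations for 20 hr, then WST (25 μg/well) for another 4 hr. OD read at 450 nm against 620 nm reference. Mean ± SD of three independent experiments.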

[9] = tested on: MDM2 in EU-1 cells; assay: CHX pulse-chase assay, MDM2 turnover; type: cell-based, human; details: 10 μM for 4 hr, control greater than 90 min
[10] = tested on: MDM2 and XIAP expression in ALL and NB cells; assay: Western blot for MDM2 and XIAP expression in cancer cells; type: cell-based, human
Summary of the method: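 MDM2-overexpressing ALL lines (EU-1, EU-3) and NB lines (SH-EP1, NB-1691) were treated with test compounds for 24 hr. Time-course and dose-response runs were done in EU-1. Lysis was in Tris pH 7.6/NaCl/1% NP-40 buffer with phosphatase and protease inhibitors. Lysates were resolved by SDS-PAGE, transferred to nitrocellulose, probed for MDM2 and XIAP, and detected by chemiluminescence.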

[11] = tested on: MYCN IRES; assay: Dicistronic reporter assay, control IRES; type: cell-based
[12] = tested on: 12 cancer cell lines (6 ALL and 6 NB); type: cell-based; details: 24 hr
[13] = tested on: Hsd:ICR (CD-1) normal mice; assay: Maximum tolerated dose; type: in vivo; details: doses between 25 and 200 mg/kg i.p., 3 days/week x 2 courses
[14] = tested on: EU-1 cells; assay: Annexin-V FITC staining for apoptosis; type: cell-based, human; details: 10 μM
Summary of the method: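 EU-1 cells treated with 10 μM test compound were washed in PBS and stained with FITC-annexin V and 7-AAD using a kit per the maker's protocol. Read by fluorescence microscopy (annexin V green, 7-AAD red) and by flow cytometry. For flow quantitation, cells were treated for 24 hr. Mean of three independent experiments, bars ± SD.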

[15] = tested on: Hsd:ICR (CD-1) normal mice; details: 100 mg/kg
[16] = target: T1, MDM2 RING protein (Homo sapiens, UniProt Q00987); assay: Fluorescent titration binding assay
T1 sequence (Q00987 438-479 limits assumed): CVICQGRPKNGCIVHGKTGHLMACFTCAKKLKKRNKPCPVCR
Summary of the method: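 Binding to GST-MDM2 RING protein measured by fluorescence titration, using the protein's intrinsic fluorescence (excitation 280 nm, emission 335 nm). Protein titrated with increasing test compound concentrations. Relative change in fluorescence intensity traced and normalised to derive binding Kd.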

[17] = target: T1, MDM2 RING protein; assay: ITC binding assay; details: read-out: binding Kd to MDM2 RING protein
[18] = target: XIAP IRES; assay: Fluorescent titration binding assay; details: read-out: binding Kd to XIAP IRES
Summary of the method: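 Fluorescence-labelled XIAP IRES RNA (excitation 485 nm, emission 530 nm) titrated with increasing test compound concentrations. Relative change in fluorescence intensity traced and normalised to derive binding Kd.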

Cc1ccc(NS(=O)(=O)c2ccc3c(c2)C2C=CCC2C(c2ccc(C(=O)O)cc2)N3)cc1C (stereo not drawn) [MX69]
ubiquitination of endogenous MDM2 [1]: induced ubiquitination
mice that died within 98–143 days after inoculation ([2]; 50 mg/kg i.p.): Forty
mice that died within 98–143 days after inoculation ([2]; 75 mg/kg i.p.): 20%
adverse effects (body weight, fur pattern) ([2]; up to 40-days post-treatment): no adverse effects
p53 protein levels [3]: significantly increased
activation of caspases 3, 7 and 9 and cleavage of PARP [4]: activation of these caspases and cleavage of PARP were detected
inhibitory effect on BFU-E ([5]; 10 μM): little inhibitory effect
inhibitory effect on CFU-GM ([5]; 10 μM): little inhibitory effect
p53 half-life [6]: remarkably increased
XIAP IRES-mediated translation of firefly luciferase [7]: inhibited
cell survival of NBMM ([8]; 2–8 μM for 24 hr): over 90%
MDM2 half-life [9]: < 30 min
inhibition of MDM2 and XIAP protein expression [10]: inhibited expression of both MDM2 and XIAP
activity on the MYCN IRES [11]: no activity
cytotoxic effect [12]: significant cytotoxic effect
tolerability, deaths by day 30 [13]: well tolerated, with no deaths
Annexin-V positive cells [14]: over 90%
ALT [15]: no significant increases
AST [15]: no significant increases
BUN [15]: no significant increases
PLT [15]: no significant decreases
WBC [15]: no significant decreases
histopathology of heart, liver and kidney [15]: no evidence of toxicity
Kd ([16]; read-out: binding Kd to MDM2 RING protein): 2340 nM
Kd [17]: 2750 nM

O=C1c2c(O)ccc(O)c2C(=O)c2c(NCCNCCO)ccc(NCCNCCO)c21 [MX3, mitoxantrone, reference compound]
ubiquitination of endogenous MDM2 [1]: induced ubiquitination
Kd [18]: 5260 nM
activation of caspases 3, 7 and 9 and cleavage of PARP [4]: activation of these caspases and cleavage of PARP were detected
inhibitory effect on BFU-E ([5]; 1 μM): severe inhibitory effects
cell survival of NBMM ([8]; 2 μM, 24 hr): about 50%
inhibition of MDM2 and XIAP protein expression [10]: inhibited expression of both MDM2 and XIAP
cytotoxic effect [12]: most potent cytotoxic effect
binding to MDM2 RING protein [16]: neither of these leads bound
